The results in this text go back to ChEMBL document CHEMBL3576834, “Antipodal crambescin A2 homologues from the marine sponge Pseudaxinella reticulata. Antifungal structure-activity relationships” (2015).

In brackets after ≈: the same amount, converted by molar mass.

In one test the test system is Cryptococcus gattii. Description: Antifungal activity against Cryptococcus neoformans var. gattii after 48 hrs by microbroth dilution method. The format is functional, Cryptococcus bacillisporus. Put shortly: (§1)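 Microbroth dilution in Antibiotic Medium #3. Test agent in DMSO serially diluted 2-fold across 12 wells. Overnight yeast cultures diluted to OD 0.01−0.02 and added to the wells, final volume 200 μL. Incubated at 35 °C for 48 h, then growth read as OD at 600 nm.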
(In general: Dilution methods test growth across graded concentrations, often in twofold steps.)

The subject of the next test is Candida albicans. Description: Antifungal activity against Candida albicans ATCC 14503 after 48 hrs by microbroth dilution method. Particulars: ATCC 14503, 48 h. It is filed as functional. Put shortly: as §1
The next test relates to Nakaseomyces glabratus. Description: Antifungal activity against Candida glabrata after 48 hrs by microbroth dilution method. The format is functional. Put shortly: as §1
In a further test the test system is Staphylococcus aureus. As to the kind of experiment: Antibacterial activity against Staphylococcus aureus at 80 ug by disk diffusion method. The format is functional. Particulars: read-out: IZ. (In general: In agar diffusion tests the substance spreads into inoculated agar from a disc or well.)
Another test relates to Pichia kudriavzevii. Description: Antifungal activity against Candida krusei after 48 hrs by microbroth dilution method. The format is functional. Put shortly:
as §1

Regarding `CCCCCCC[C@H]1NC(=N)N2CCCC2=C1C(=O)OCCCCNC(=N)N`, in the test with Cryptococcus gattii, the MIC50 (usually the lowest concentration that inhibits either 50% of growth or 50% of the strains tested, depending on the study) amounted to 1.2 µM (≈ 0.471 µg/mL); the MIC90 (as a rule, an inhibitory concentration at the 90% level, which refers to growth in some studies and to a panel of isolates in others) was determined as 2.3 µM (≈ 0.903 µg/mL). In the test with Candida albicans, this molecule displayed an MIC50 of 22 µM (≈ 8.64 µg/mL) and an MIC90 of 32 µM (≈ 12.6 µg/mL).
`CCCCCCCC[C@H]1NC(=N)N2CCCC2=C1C(=O)OCCCCNC(=N)N`: the results for the MIC50 with Cryptococcus gattii and with Candida albicans were 0.85 µM (≈ 0.346 µg/mL) and 14 µM (≈ 5.69 µg/mL), respectively. The MIC90 in the test on Cryptococcus gattii was determined as 2.2 µM (≈ 0.894 µg/mL); against Candida albicans it was 26 µM (≈ 10.6 µg/mL).
For the molecule `CCCCC[C@H]1NC(=N)N2CCCC2=C1C(=O)OCCCCNC(=N)N`, the MIC50 with Cryptococcus gattii is 2.5 µM (≈ 0.911 µg/mL); with Candida albicans, 39 µM (≈ 14.2 µg/mL); against Nakaseomyces glabratus it was 17 µM (≈ 6.2 µg/mL); with Pichia kudriavzevii, 34 µM (≈ 12.4 µg/mL). Moreover, the MIC90 in the test on Cryptococcus gattii stood at 4.9 µM (≈ 1.79 µg/mL); in the test with Candida albicans it was 49 µM (≈ 17.9 µg/mL); in the test on Nakaseomyces glabratus it was 41 µM (≈ 14.9 µg/mL); in the test on Pichia kudriavzevii it was 59 µM (≈ 21.5 µg/mL). Moreover, the zone of inhibition at 80 µg/disc in the test with Staphylococcus aureus was determined as 8 mm.
Turning to `CCCCCCCCC[C@H]1NC(=N)N2CCCC2=C1C(=O)OCCCCNC(=N)N`, the MIC50 in the test on Cryptococcus gattii came to 1.1 µM (≈ 0.463 µg/mL); in the test with Candida albicans, 11 µM (≈ 4.63 µg/mL); in the test on Nakaseomyces glabratus, 6.1 µM (≈ 2.57 µg/mL); with Pichia kudriavzevii, 11 µM (≈ 4.63 µg/mL). Also, the MIC90 turned out to be 2.6 µM (≈ 1.09 µg/mL) against Cryptococcus gattii, 22 µM (≈ 9.25 µg/mL) in the test with Candida albicans, 27 µM (≈ 11.4 µg/mL) in the test with Nakaseomyces glabratus and 24 µM (≈ 10.1 µg/mL) in the test on Pichia kudriavzevii.
Consider `C[C@@H]1[C@H](O)[C@@H](C)/C=C/C=C/C=C/C=C/C=C/C=C/C=C/[C@H](O[C@@H]2O[C@H](C)[C@@H](O)[C@H](N)[C@@H]2O)C[C@@H]2O[C@](O)(C[C@@H](O)C[C@@H](O)[C@H](O)CC[C@@H](O)C[C@@H](O)CC(=O)O[C@H]1C)C[C@H](O)[C@H]2C(=O)O` [AMPHOTERICIN B], for which the MIC50 was found to be 0.055 µM (≈ 0.0508 µg/mL) against Cryptococcus gattii, 0.037 µM (≈ 0.0342 µg/mL) against Candida albicans, 0.098 µM (≈ 0.0906 µg/mL) in the test on Nakaseomyces glabratus and 0.17 µM (≈ 0.157 µg/mL) against Pichia kudriavzevii. In addition, the MIC90 stood at 0.12 µM (≈ 0.111 µg/mL) against Cryptococcus gattii, 0.29 µM (≈ 0.268 µg/mL) against Candida albicans, 0.25 µM (≈ 0.231 µg/mL) against Nakaseomyces glabratus and 0.23 µM (≈ 0.213 µg/mL) in the test on Pichia kudriavzevii.
